Compound activity as filed in PubChem.
APJ antagonist – APJ receptor antagonism; P35414; CHO-K1 APJ beta-arrestin complementation, luminescence; inhibition, % at 20 µM; 0.32% of 330,000 active;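 active means inhibition above about 40% at 20 µM, limit read from the data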;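 further: cells challenged with 10 nM apelin-13 agonist together with compound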
CCR6 antagonist – CCR6 (human) receptor antagonism; P51684; CHO-K1 CCR6 PathHunter beta-arrestin, luminescence, CCL20-stimulated; inhibition, % at 20 µM; 0.49% of 340,000 active;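 active means compounds whose inhibition of the agonist-driven luminescence signal at 20 µM reaches about 50%, limit read from the data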;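 further: cells stimulated with CCL20 at 14 nM final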
iPSC survival up – hiPSC single-cell survival enhancement; AID 602274; 0.044% of 360,000 active; ATPlite luminescence; 100% = ROCK inhibitor wells, 0% = DMSO; survival enhancement, % at 20 µM; in the data active means survival enhancement above about 18%;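 further: cells exposed to compounds for 16 hours before the ATP read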
CXCR6 inh – CXCR6 (human) receptor inhibition | O00574 | inhibition, % at 20 µM | 0.36% of 360,000 active | CHO-K1 PathHunter CXCR6 beta-arrestin, luminescence; in the data active means inhibition above about 34%, passing the limit was not always enough;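 further: antagonist mode with CXCL16 agonist at 10 nM final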
Target sequence (O00574 whole entry, looked up): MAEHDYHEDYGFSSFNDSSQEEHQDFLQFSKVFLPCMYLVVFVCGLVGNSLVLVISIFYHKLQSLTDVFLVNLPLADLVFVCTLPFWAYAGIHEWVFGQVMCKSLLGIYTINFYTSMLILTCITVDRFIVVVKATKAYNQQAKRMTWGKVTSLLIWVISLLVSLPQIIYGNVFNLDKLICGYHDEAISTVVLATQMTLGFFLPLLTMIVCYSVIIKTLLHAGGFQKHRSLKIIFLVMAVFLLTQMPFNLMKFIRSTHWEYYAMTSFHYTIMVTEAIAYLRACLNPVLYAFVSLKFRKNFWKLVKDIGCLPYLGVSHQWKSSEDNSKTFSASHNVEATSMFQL
APJ ag – APJ receptor agonism; 0.11% of 330,000 active; CHO-K1 APJ PathHunter beta-arrestin, luminescence; 0% DMSO wells, 100% apelin; P35414; activation, % at 20 µM;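 active means activation more than six SD over the plate average, tested at 20 µM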
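Test system – PathHunter CHO-K1 APJ (AGTRL-1) beta-arrestin reporter cells · Input – 1000 cells/well · Compound – single test compound dose, 20 µM final, 1% DMSO · Times – compound stimulation 90 min at 25 °C, detection 60 min · Technique – beta-gal luminescence · Read-out basis – APJ–arrestin association signal · Control set – negative DMSO alone, positive Apelin-13 at 10 nM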
DAGLB inhibitor – diacylglycerol lipase beta (human) inhibition; Q8NCG7; HEK293T DAGLB membrane lysate, EnzChek fluorogenic substrate; inhibition, % at 5.17 µM; 0.059% of 340,000 active; in the data active means inhibition above about 34%
APJ antag conf – APJ receptor antagonism confirmation; APJ beta-arrestin recruitment, luminescence, antagonist mode; AID 2766; inhibition, % at 20 µM; shares compounds with APJ antagonist; 66% of 950 active; in the data active means inhibition above about 50%
A number is an active result; n = inactive; x = no result given. Sampled rows, rich in hits. Any-hit rate of the full collection: about 0.86%.

SMILES	APJ antagonist	CCR6 antagonist	iPSC survival up	CXCR6 inh	APJ ag	DAGLB inhibitor	APJ antag conf
CCN1CCN(S(=O)(=O)c2ccc(Cl)c(C(=O)N(C)CCOc3ccc(Cl)cc3)c2)CC1	n	n	n	n	n	n	x
COc1ccccc1C(=O)Nc1ccc(Cc2ccncc2)cc1	n	n	n	n	x	n	x
CS(=O)(=O)N(CC(=O)NCCSCc1ccccc1)c1ccccc1F	n	n	n	n	n	n	x
CCOC(=O)c1c(-c2ccc(-c3ccccc3)cc2)csc1NC(=O)CNCCN(C)C	42.9	78.3	n	n	n	n	95.7
COc1ccc(CC(=O)OC(C)C(=O)NCc2ccc3c(c2)OCO3)cc1OC (stereo not drawn)	40.9	n	n	n	n	n	n
O=C(O)c1cccc2c1C(=O)c1ccccc1-2	n	n	n	n	n	n	x
NC(=O)CSc1nc2ccc([N+](=O)[O-])cc2[nH]1	n	n	n	n	n	n	x
Cc1ccc(C(=O)COC(=O)CN2C(=O)C3C4CCC(C4)C3C2=O)cc1[N+](=O)[O-] (stereo not drawn)	49	n	n	n	n	n	n
Cc1nnsc1C(=O)NNc1ccc(C(C)(C)C)cc1	59.1	n	n	n	n	n	146.4
COc1cccc(OCc2nc3ccccc3c(=O)n2N)c1	42.8	n	n	n	n	n	n
C[C@H](CO)N1C[C@H](C)[C@@H](CN(C)S(=O)(=O)c2cccs2)Oc2c(NS(=O)(=O)c3ccccc3)cccc2C1=O	n	n	n	n	n	n	x
CC1=C/C(=C(/c2ccc(O)c(C)c2)c2ccccc2S(=O)(=O)O)C=CC1=O	46	55	n	41	n	n	59
O=C(NNc1cc(Br)c(O)c(Br)c1)c1ccccc1	96.2	86.8	n	59.0	n	n	136.8
Cc1ccc(C(=O)COC(=O)CN2C(=O)C3CC=CCC3C2=O)cc1[N+](=O)[O-] (stereo not drawn)	45	n	n	n	n	n	79
ON1C2CCCCC2N(O)C1c1ccccc1C(F)(F)F (stereo not drawn)	48.2	56.3	n	n	n	n	n
Cc1ccc(C(=O)COC(=O)C2CC3CCCC(C2)C3=O)cc1[N+](=O)[O-] (stereo not drawn)	43	n	n	n	n	n	n
CN(C)CCNC(=O)c1ccc2c(c1)N(Cc1ccc(F)cc1)CCS2	52	n	n	n	n	n	n
O=[N+]([O-])c1cccc(N/N=C/c2cc([N+](=O)[O-])ccc2O)c1	46	n	n	n	n	n	n
Oc1[nH]c2c(Cl)cc(Cl)cc2c1N=NC(=S)NCC1CCCO1 (stereo not drawn)	40.2	58.0	n	n	n	n	64.5
O=C1NN(c2cccc(Br)c2)C(=O)/C1=C/c1ccc(-c2cc([N+](=O)[O-])ccc2O)o1	61.4	85.6	n	62.3	n	n	98.2
O=C(CN1C(=O)C2C3C=CC(C3)C2C1=O)OCC(=O)c1ccc(Cl)c([N+](=O)[O-])c1 (stereo not drawn)	81	71	n	48	n	n	143
COc1ccc2c(Cl)c(C(=O)NN3CCN(C)CC3)sc2c1	n	n	n	n	n	n	x
O=C(NNC(=S)Nc1ccccc1)NNC(=S)Nc1ccccc1	44.3	55.6	n	n	n	n	88.2
CC(C)NC(=O)CN1CCN(Cc2nc(C(c3ccccc3)c3ccccc3)no2)CC1	n	n	n	n	n	n	x
O=[N+]([O-])c1ccc(S(=O)(=O)c2ccccc2)nc1	43.0	71.2	n	52.1	n	n	50.6
Cn1c(=S)c2[nH]c(SCC3CCCO3)nc2n(C)c1=O (stereo not drawn)	x	n	n	n	x	n	x
